# Data from PMC8091929 (Journal of medicinal chemistry, 2020).
# Assays:
# [1] = system: human erythrocytes; experiment: In vitro hemolysis assay; assay type: cell-based; settings: 0.1, 1, and 10 μg/mL, 37 °C, 45 min, PBS pH 7.4
# Outline: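 Human whole-blood erythrocytes were pelleted at 500g, 4 °C, 5 min, washed in 150 mM NaCl, resuspended in PBS pH 7.4 and diluted 40×. They were mixed 4:1 with drug solution in PBS containing 0.5% DMSO, giving final 0.1, 1 or 10 μg/mL, and held 45 min at 37 °C (n = 6). Controls were 1% v/v Triton X-100 and PBS. After spinning at 500g for 10 min, supernatant A540 was read and % lysis was normalized to the controls.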
# [2] = molecular target: E. coli core RNAP with σ^70 (Escherichia coli, UniProt P0A8T7); experiment: In vitro transcription initiation assay; assay type: biochemical; settings: σ^70, λ PR promoter template, 26-mer RNA
# Chain of E. coli core RNAP with σ^70 (P0A7Z4 whole entry): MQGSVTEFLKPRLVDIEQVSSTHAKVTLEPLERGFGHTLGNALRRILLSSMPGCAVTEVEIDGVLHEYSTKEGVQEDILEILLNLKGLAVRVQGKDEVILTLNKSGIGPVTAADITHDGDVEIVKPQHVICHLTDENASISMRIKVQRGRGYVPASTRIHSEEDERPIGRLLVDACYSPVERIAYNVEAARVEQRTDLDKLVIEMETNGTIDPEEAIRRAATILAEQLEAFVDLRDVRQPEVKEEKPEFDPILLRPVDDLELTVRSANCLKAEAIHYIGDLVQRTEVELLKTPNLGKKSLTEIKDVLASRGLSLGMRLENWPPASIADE
# Chain of E. coli core RNAP with σ^70 (P0A8T7 whole entry): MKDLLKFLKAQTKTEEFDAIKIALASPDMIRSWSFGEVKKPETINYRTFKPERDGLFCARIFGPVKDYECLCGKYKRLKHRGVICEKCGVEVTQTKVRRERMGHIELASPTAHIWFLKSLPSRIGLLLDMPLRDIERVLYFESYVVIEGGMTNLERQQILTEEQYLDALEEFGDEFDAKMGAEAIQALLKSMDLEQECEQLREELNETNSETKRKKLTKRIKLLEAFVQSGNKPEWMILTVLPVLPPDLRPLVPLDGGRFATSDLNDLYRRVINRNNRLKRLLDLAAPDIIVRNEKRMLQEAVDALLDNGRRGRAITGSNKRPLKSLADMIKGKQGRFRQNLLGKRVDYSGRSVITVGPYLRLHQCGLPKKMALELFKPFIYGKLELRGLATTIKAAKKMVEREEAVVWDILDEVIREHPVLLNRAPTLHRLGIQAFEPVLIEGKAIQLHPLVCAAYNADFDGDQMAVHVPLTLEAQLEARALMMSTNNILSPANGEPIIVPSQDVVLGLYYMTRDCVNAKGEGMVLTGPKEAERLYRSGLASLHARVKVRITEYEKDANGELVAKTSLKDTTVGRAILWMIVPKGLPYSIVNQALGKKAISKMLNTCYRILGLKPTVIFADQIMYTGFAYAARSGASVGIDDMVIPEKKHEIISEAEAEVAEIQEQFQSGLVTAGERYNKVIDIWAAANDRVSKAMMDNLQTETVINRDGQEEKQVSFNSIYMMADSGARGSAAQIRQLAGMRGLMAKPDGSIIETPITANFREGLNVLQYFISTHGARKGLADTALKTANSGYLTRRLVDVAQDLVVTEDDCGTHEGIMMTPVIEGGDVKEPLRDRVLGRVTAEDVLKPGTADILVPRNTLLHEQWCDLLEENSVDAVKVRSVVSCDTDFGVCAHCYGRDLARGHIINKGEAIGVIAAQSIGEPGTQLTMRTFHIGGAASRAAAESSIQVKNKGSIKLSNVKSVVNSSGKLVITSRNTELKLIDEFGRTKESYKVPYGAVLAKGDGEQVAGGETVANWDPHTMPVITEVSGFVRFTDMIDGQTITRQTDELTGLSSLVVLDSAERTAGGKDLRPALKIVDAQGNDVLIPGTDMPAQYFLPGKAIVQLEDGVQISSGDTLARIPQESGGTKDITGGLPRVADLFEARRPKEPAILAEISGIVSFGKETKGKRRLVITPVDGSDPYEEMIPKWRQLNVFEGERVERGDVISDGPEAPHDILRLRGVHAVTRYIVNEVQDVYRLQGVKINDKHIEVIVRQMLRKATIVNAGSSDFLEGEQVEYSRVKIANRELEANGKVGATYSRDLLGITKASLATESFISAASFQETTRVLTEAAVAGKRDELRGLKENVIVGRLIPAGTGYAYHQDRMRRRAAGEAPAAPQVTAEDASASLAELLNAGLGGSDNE
# Chain of E. coli core RNAP with σ^70 (P0A800 whole entry, further chain): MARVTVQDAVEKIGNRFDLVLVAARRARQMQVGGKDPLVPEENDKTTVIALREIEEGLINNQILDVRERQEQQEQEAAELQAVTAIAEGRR
# Chain of E. coli core RNAP with σ^70 (P0A8V2 whole entry, further chain): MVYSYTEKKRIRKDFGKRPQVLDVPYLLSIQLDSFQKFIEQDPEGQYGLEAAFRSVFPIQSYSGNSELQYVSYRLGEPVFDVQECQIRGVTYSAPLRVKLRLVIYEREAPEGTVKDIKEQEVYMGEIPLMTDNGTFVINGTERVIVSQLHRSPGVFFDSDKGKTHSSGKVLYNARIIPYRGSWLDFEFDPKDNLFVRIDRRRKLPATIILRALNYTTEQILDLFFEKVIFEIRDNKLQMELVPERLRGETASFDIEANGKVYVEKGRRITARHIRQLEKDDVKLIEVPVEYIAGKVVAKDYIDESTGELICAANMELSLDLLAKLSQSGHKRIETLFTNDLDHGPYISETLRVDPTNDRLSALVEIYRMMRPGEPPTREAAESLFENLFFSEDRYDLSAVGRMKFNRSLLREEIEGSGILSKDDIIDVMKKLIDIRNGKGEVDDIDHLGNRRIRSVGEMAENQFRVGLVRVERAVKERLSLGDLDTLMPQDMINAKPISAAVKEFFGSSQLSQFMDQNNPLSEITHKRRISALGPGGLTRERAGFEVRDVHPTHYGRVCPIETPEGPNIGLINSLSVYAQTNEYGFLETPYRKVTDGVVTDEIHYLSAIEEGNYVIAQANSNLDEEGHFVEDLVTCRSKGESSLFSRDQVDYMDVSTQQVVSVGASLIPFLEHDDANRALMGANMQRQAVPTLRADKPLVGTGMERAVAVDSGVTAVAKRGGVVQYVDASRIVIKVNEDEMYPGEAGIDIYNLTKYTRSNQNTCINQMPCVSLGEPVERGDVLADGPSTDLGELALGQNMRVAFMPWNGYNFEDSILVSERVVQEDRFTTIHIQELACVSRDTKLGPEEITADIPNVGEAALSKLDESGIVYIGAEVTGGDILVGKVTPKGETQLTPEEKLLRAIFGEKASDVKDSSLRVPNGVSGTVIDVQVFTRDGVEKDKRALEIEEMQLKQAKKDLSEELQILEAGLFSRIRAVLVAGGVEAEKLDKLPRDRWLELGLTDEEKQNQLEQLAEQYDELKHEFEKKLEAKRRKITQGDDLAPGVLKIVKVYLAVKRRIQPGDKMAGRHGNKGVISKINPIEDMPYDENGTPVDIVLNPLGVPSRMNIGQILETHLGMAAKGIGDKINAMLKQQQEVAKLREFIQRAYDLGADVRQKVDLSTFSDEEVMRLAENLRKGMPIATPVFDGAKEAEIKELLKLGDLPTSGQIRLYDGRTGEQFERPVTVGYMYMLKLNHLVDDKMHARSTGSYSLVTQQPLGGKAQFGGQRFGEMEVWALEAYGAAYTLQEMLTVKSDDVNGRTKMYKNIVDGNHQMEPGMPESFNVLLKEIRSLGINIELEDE
# [3] = system: S. pneumoniae ATCC 49619; experiment: MIC by broth microdilution; assay type: cell-based, Streptococcus pneumoniae; settings: S. pneumoniae ATCC 49619, broth microdilution, 20 h at 37 °C
# [4] = system: pneumolysin; experiment: Pneumolysin secretion, Western blot of culture supernatant; assay type: cell-based, Streptococcus pneumoniae; settings: overnight culture of S. pneumoniae at 1/2 and 1/4 MIC, versus drug-free control
# Outline: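 S. pneumoniae cultured overnight in BHI without agitation, with or without serially diluted test compound; rifampicin and ceftriaxone controls at 2–0.002 μg/mL; 16–20 h. […] Western blot on PVDF, 5% milk/TBST block, rabbit polyclonal anti-pneumolysin 1:1000, overnight at 4 °C.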
# [5] = system: S. aureus ATCC 29213 cells; experiment: Cell content quantification of major macromolecules; assay type: cell-based, Staphylococcus aureus; settings: S. aureus ATCC 29213, 1/4 and 1/8 MIC, versus no-drug control
# Outline: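 A master culture of S. aureus ATCC 29213 was inoculated at OD₆₀₀ 0.1 and grown at 37 °C, 200 rpm to OD₆₀₀ 0.2. It was then split into aliquots with test compound or rifampicin at 1/4 and 1/8 MIC, plus an untreated aliquot. Cells were harvested at OD₆₀₀ 0.6 with volumes normalized, then pelleted. DNA, RNA and protein were kit-extracted. DNA and RNA were measured by Qubit BR fluorometric assays and protein by BCA. Triplicates.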
# [6] = system: S. pneumoniae ATP production; experiment: ATP production of S. pneumoniae cells; assay type: cell-based, Streptococcus pneumoniae; settings: at 1/4 MIC
# [7] = Solubility under the conditions of the CH–σ assay; assay type: physicochemical; settings: conditions of the CH–σ protein complementation assay
# [8] = system: S. pneumoniae; experiment: Time-kill kinetics, S. pneumoniae; assay type: cell-based, Streptococcus pneumoniae
# Outline: (§1)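 S. aureus was grown in MHB; S. agalactiae and S. pneumoniae in BHI with 5% CO₂. Incubation was 37 °C, 200 rpm. Samples taken at 0, 2, 4 and 6 h were serially diluted 10-fold and plated. CFU/mL was counted after overnight incubation at 37 °C, 5% CO₂. Triplicates.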
# [9] = system: S. agalactiae (GBS); experiment: Time-kill kinetics, S. agalactiae; assay type: cell-based, Streptococcus agalactiae; settings: over 6 h, even at 16 MIC
# Outline: as §1
# [10] = system: Gram-positive pathogens; experiment: MIC against other Gram-positive pathogens; assay type: cell-based
# Outline: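 Broth microdilution followed CLSI, in cation-adjusted Mueller–Hinton broth or BHI where indicated. Twofold dilutions ran from 256 to 0.5 μg/mL, with inoculum ~5 × 10⁵ CFU/mL and 20 h incubation at 37 °C. Panel strains were ATCC Gram-positive strains (Enterococcus, S. aureus, streptococci, staphylococci). MIC was the lowest concentration with no visible growth. At least duplicates.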
# [11] = system: S. aureus; experiment: Time-kill kinetics, S. aureus; assay type: cell-based, Staphylococcus aureus; settings: over 6 h, even at 16 MIC
# Outline: as §1
# [12] = system: B. subtilis BS1048 (RNAP β′-GFP); experiment: Confocal microscopy of RNAP-GFP localization; assay type: cell-based, Bacillus subtilis; settings: B. subtilis BS1048, at 1/2 MIC, 15 min
# Outline: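 2.5 μL culture placed on fresh 1.2% agarose pad under coverslip; imaged by confocal microscopy (63×/1.3 oil objective, mercury metal halide lamp).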
# [13] = system: RNAP holoenzyme; settings: cited from earlier work
structure (smiles),measurement,setting,value
"O=C(O)c1ccccc1C(=O)c1ccc(Sc2ccc(Cl)c(Cl)c2)c([N+](=O)[O-])c1 [Compound 13, 2-(4-((3,4-dichlorophenyl)thio)-3-nitrobenzoyl)benzoic acid]",hemolytic value (% of lysis),[1],< 10%
same,inhibition of transcription (RNA synthesis) in vitro,[2],inhibited transcription
"O=C(Nc1ccccc1C(=O)O)c1ccc(Sc2ccc(Cl)c(Cl)c2)c([N+](=O)[O-])c1 [Compound 41, 2-(4-((3,4-Dichlorophenyl)thio)-3-nitrobenzamido)benzoic Acid]",MIC,[3],lost activity completely
CO/N=C(\C(=O)N[C@@H]1C(=O)N2C(C(=O)O)=C(CSc3nc(=O)c(O)nn3C)CS[C@H]12)c1csc(N)n1 [ceftriaxone],pneumolysin levels in culture supernatant,[4],increased
"O=C(O)c1ccc(Cl)c(NCc2ccc(Sc3ccc(Cl)c(Cl)c3)c([N+](=O)[O-])c2)c1 [Compound 45, 4-Chloro-3-((4-((3,4-dichlorophenyl)thio)-3-nitrobenzyl)amino)-benzoic Acid]",hemolytic value (% of lysis),[1],< 10%
"CO[C@H]1/C=C/O[C@@]2(C)Oc3c(C)c(O)c4c(O)c(c(/C=N/N5CCN(C)CC5)c(O)c4c3C2=O)NC(=O)/C(C)=C\C=C\[C@H](C)[C@H](O)[C@@H](C)[C@@H](O)[C@@H](C)[C@H](OC(C)=O)[C@@H]1C [rifampicin, reference compound]",pneumolysin levels in culture supernatant,[4],suppressed
same,total RNA levels,[5],reduced
same,total levels of DNA,[5],remained mostly unaffected
"O=C(O)c1ccccc1NCc1ccc(Sc2ccc(Cl)c(Cl)c2)c([N+](=O)[O-])c1 [Compound 43, 2-((4-((3,4-Dichlorophenyl)thio)-3-nitrobenzyl)amino)benzoic Acid]",hemolytic value (% of lysis),[1],< 10%
"O=C(O)c1ccc(Cl)cc1NCc1ccc(Sc2ccc(Cl)c(Cl)c2)c([N+](=O)[O-])c1 [Compound 54, 4-Chloro-2-((4-((3,4-dichlorophenyl)thio)-3-nitrobenzyl)amino)-benzoic Acid]",pneumolysin levels in culture supernatant,[4],substantial decrease
same,ATP production rate,[6],significant decrease
same,solubility under the testing conditions,[7],insolubility under the testing conditions
same,total RNA levels,[5],reduction
same,total levels of DNA,[5],remained mostly unaffected
same,total protein levels,[5],Reduction
same,inhibition of transcription (RNA synthesis) in vitro,[2],much more potent inhibition
same,time-kill profile,[8]; at 1 MIC,largely bacteriostatic
same,decrease in cell count,[8]; at higher concentrations (4 and 16 MICs),ca. 2 fold log10 decrease
same,time-kill profile,[9],largely bacteriostatic
same,MIC,[10],1 to 2 µg/mL
same,time-kill profile,[11],largely bacteriostatic
same,RNAP-GFP localization,[12],delocalization of the fluorescence from the nucleoid
"Nc1ccccc1Sc1ccc(C(=O)c2ccccc2C(=O)O)cc1[N+](=O)[O-] [Compound 1, 2-(4-((2-Aminophenyl)thio)-3-nitrobenzoyl)benzoic acid]",RNAP holoenzyme formation and RNA synthesis in vitro,[13],inhibited
